High-throughput results deposited in PubChem by The Scripps Research Institute Molecular Screening Center.
An excerpt weighted towards active compounds, which were near 1.9% of everything screened.
NPY-Y2 PAM-ag: potentiators or agonists of human neuropeptide Y receptor Y2. AID 1359. P49146. cells expressing NPY-Y2, potentiator/agonist read-out. activation, % at 3.6 µM. actives 0.45% (n = 220,000); in the data active = activation above about 27%;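 note: cells stimulated with NPY near EC25 plus isoproterenol at EC100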
Target sequence (P49146 whole entry, looked up): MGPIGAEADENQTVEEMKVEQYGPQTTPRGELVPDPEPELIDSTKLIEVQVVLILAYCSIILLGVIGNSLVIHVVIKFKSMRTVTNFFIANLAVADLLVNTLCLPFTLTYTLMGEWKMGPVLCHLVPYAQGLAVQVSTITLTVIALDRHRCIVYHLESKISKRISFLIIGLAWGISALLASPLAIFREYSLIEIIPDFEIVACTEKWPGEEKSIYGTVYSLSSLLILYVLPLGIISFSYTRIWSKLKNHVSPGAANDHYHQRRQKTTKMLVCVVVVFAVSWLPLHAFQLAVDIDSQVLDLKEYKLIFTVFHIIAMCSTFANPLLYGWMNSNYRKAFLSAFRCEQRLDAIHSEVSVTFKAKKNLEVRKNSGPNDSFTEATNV
NPY-Y1 PAM-ag: human NPY-Y1 potentiation or agonism, primary screen; NPY-Y1 expressing cells, potentiator/agonist activation; actives 0.37% (n = 220,000); activation, % at 3.6 µM; in the data active = activation above about 33%, passing the limit was not always enough;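 note: cells stimulated with NPY at EC10 then isoproterenol at EC100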
NPY-Y2 antag: NPY-Y2 (human) receptor antagonism; P49146; NPY-Y2 expressing cells, antagonist mode; inhibition, % at 2.7 µM; actives 0.99% (n = 140,000); AID 793; in the data active = inhibition above about 17%
NPY-Y1 antag: blocks the human neuropeptide Y Y1 receptor; P25929; inhibition, % at 3.6 µM; actives 1% (n = 200,000); HEK293-CNG Y1 cells, membrane potential fluorescence; NPY at EC95, then isoproterenol;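 active = inhibition above the campaign mean inhibition of all tested compounds plus 3 SD, cut at about 20% in these data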
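Assay system: HEK293 cells with Y1 receptor plus CNG channel | Probe or stimulus: NPY (25 nM), isoproterenol (1 µM), Ro 20-1724 (25 µM) | Timing: Compound incubation 1 h at room temperature, readout 45 min post-stimulation | Measured by: Membrane-potential fluorescent dye readout | Benchmarks: High control isoproterenol alone, low control NPY with isoproterenol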
Each line names hits and unclear results; the compound was inactive in the other large screens.

COc1ccc(OCc2nc(C#N)c(N3CCN(c4ccc(OC)cc4)CC3)o2)cc1	NPY-Y2 antag 25, NPY-Y1 antag 37
O=C(c1cccs1)N(Cc1ccco1)c1nc(-c2ccc(F)cc2)cs1	NPY-Y2 antag 17.7
COc1ccc(-c2c[n+](CC(=O)c3ccccc3)c3n2CCCCC3)cc1	none (no result: NPY-Y2 antag, NPY-Y1 antag)
CCOC(=O)c1c(NC(=O)C2C3C=CC(C3)C2C(=O)O)sc2c1CCC(CC)C2 (centres undefined)	none
Cc1ccc(C2CC(C(F)(F)F)n3nc(C(=O)NCc4c(C)nn(C)c4C)c(Cl)c3N2)cc1 (centres undefined)	NPY-Y2 PAM-ag 39, NPY-Y1 PAM-ag 48
CCCn1c(SCC(=O)N2CCN(c3ccccc3)CC2)nc2ccccc2c1=O	NPY-Y2 antag 19.4, NPY-Y1 antag 21.5
Cc1ccc2[nH]c3c(N4CCN(Cc5ccc6c(c5)OCO6)CC4)ncnc3c2c1	none
CC(=O)Nc1ccc(S(=O)(=O)N[C@@H](C)C(=O)OCc2ccc(Cl)cc2)cc1	none
CC(=O)Nc1ccc(S(=O)(=O)N2CCN(CC(=O)N3CCOCC3)CC2)cc1	none (no result: NPY-Y2 antag, NPY-Y1 antag)
CNC(=O)C(=O)Nc1nc(C23CC4CC(CC(C4)C2)C3)cs1	none (no result: NPY-Y2 antag)
CC1CCCCC1NC(=O)COC(=O)c1ccccc1NC(=O)c1ccco1 (centres undefined)	NPY-Y2 antag 19, NPY-Y1 antag 30
Cc1cc(Oc2ccc(Br)cc2)nc(SCC(=O)c2ccccc2)n1	NPY-Y2 antag 39, NPY-Y1 antag 52
CCCCCCCCC[n+]1cccc2c3ccccc3ccc21	NPY-Y2 antag 19, NPY-Y1 antag 55
O=c1c2c(nc3nc(NCc4cccc5ccccc45)[nH]n13)CCC2	none (no result: NPY-Y2 antag)
COc1cccc2sc(Nc3nc(-c4cc5ccccc5oc4=O)cs3)nc12	none
CNc1nc(OCC(F)(F)F)nc(N2CCOCC2)n1	none
Cc1cc(Oc2ccc3ccccc3c2)nc(SCC(=O)c2ccccc2)n1	NPY-Y2 antag 41, NPY-Y1 antag 50
c1ccc2c(c1)oc1c(NCc3ccc4c(c3)OCO4)ncnc12	NPY-Y2 antag 17.8
Cn1cc(Br)c(NS(=O)(=O)c2ccc(Cl)s2)n1	none (no result: NPY-Y2 antag, NPY-Y1 antag)
Cc1ccccc1-n1cnc2c(sc3nc(N4CCOCC4)c4c(c32)CCCC4)c1=O	none (no result: NPY-Y2 antag, NPY-Y1 antag)
COc1cc2c(cc1OC)-c1cc(NC3CC3)nc(=O)n1CC2	none
COc1ccccc1NC(=S)Nc1cccc2cnccc12	NPY-Y2 PAM-ag 88.7, NPY-Y1 PAM-ag 65.6
O=C(Cn1c2ccccc2c(=O)c2ccccc21)Nc1cccc(F)c1	none
CSc1sc(C(=O)N(C)C)c2c1S(=O)(=O)N(C)c1ccccc1-2	none (no result: NPY-Y2 antag, NPY-Y1 antag)
CC1(C)OC(=O)C(=NNc2ccc(Br)cc2)C(=O)O1	none
CCOC(=O)[C@@H]1C(c2c(OC)cc(OC)cc2OC)=NO[C@@H]1C(=O)OCC	NPY-Y2 PAM-ag 33, NPY-Y1 PAM-ag 69
Cc1ccc(-c2[nH]nc3c2C(c2ccoc2)C(C#N)=C(N)O3)cc1C (centres undefined)	NPY-Y2 antag 86.5, NPY-Y1 antag 110.4
Cc1ccc(CNCC(O)(c2ccc(F)cc2)c2ccc(F)cc2)cc1	NPY-Y2 antag 18.6, NPY-Y1 antag 23.1
CN(C)CCNC(=O)c1ccc2c(c1)N(Cc1ccc(F)cc1)CCS2	NPY-Y2 PAM-ag 65.3, NPY-Y1 PAM-ag 74.7
COc1ccccc1N=c1oc2cc(O)ccc2cc1C(=O)NCC1CCCO1 (centres undefined)	NPY-Y2 antag 20.8, NPY-Y1 antag 24.2
Cc1ccc(C(=O)O/N=C2\CCSc3ccc(C)cc32)cc1	NPY-Y2 antag 21, NPY-Y1 antag 23
CCSc1nnc(NC(=O)NC(CC)(C(F)(F)F)C(F)(F)F)s1	NPY-Y1 PAM-ag 47.0
CCOC(=O)N1CCN(CCC(=O)Nc2cc([N+](=O)[O-])ccc2OC)CC1	none
O=C(C1CCN(CC2CC=CCC2)CC1)N(CCc1ccccc1)Cc1ccccc1 (centres undefined)	NPY-Y2 antag 18.1, NPY-Y1 antag 23.5
O=C1CSC(c2cn(-c3ccccc3)nc2-c2cc3ccccc3oc2=O)N1Cc1ccccc1 (centres undefined)	none
CCC(C)NC(=O)CSc1nc2c(sc(=S)n2Cc2ccco2)c(=O)n1-c1ccccc1 (centres undefined)	none
CN(C)S(=O)(=O)N1CCC(c2ccc(F)cc2)C(COc2ccc3c(c2)OCO3)C1 (centres undefined)	NPY-Y2 antag 27.7, NPY-Y1 antag 43.6
Nc1nc(Cl)nc2c1ncn2[C@@H]1O[C@H](CO)[C@@H](O)[C@H]1O	NPY-Y2 antag 102, NPY-Y1 antag 85
O=C(NC1CCCC1)C(c1cccnc1)N(CCc1ccccc1)C(=O)c1ccco1 (centres undefined)	none (no result: NPY-Y2 antag)
O=C(c1ccccn1)N(Cc1ccco1)C1(C(=O)NC2CCCC2)CCCCC1	NPY-Y2 antag 52.8, NPY-Y1 antag 34.4
O=C(c1ccccc1)c1coc2ccc(O)c(CN3CCOCC3)c12	none
COc1ccc(C)cc1NC(=O)COC(=O)c1c(C)noc1C	none
Cc1cccc(N(C(=O)c2nsc(Cl)c2Cl)C(C(=O)NC2CCCC2)c2ccc(O)cc2)c1 (centres undefined)	none
Cc1ccccc1OCC(=O)Nc1ccc2c(c1)Cc1ccccc1-2	NPY-Y2 antag 19, NPY-Y1 antag 32
Cc1ccc(C)c(CSc2nnc(-c3cccs3)n2Cc2ccco2)c1	NPY-Y2 antag 24.2, NPY-Y1 antag 52.6
COC(=O)CSc1nc(-c2ccccc2)cc(-c2ccco2)c1C#N	NPY-Y2 antag 21, NPY-Y1 antag 23
Nc1c(C(O)(C(F)(F)F)C(F)(F)F)cc(C(O)(C(F)(F)F)C(F)(F)F)c2ccccc12	NPY-Y2 PAM-ag 77.3, NPY-Y1 PAM-ag 48.4
COC(=O)CSc1nc(C)cc(Oc2ccccc2)n1	none
N=c1c2c(-c3ccccc3)c(-c3ccccc3)oc2ncn1CCCN1CCOCC1	NPY-Y2 antag 26.7, NPY-Y1 antag 21.1
CC(C)CN(CC(C)C)S(=O)(=O)N1CCC(C(=O)NCc2ccco2)CC1	none (no result: NPY-Y2 antag)
COc1ccc(N2CCc3c(C)nc4c(OC)cc(OC)cc4c32)c(OC)c1	NPY-Y2 antag 25, NPY-Y1 antag 44
CN(CC1CCOCC1)C(=O)CC1C(=O)NCCN1CC1CCCCC1 (centres undefined)	none (no result: NPY-Y2 antag)
CNS(=O)(=O)c1ccc(OC)c(-c2nnc3c4ccccc4c(C)nn23)c1	none
COCC1CCCN(Cc2cn(-c3ccccc3)nc2-c2ccc3c(c2)OCO3)C1 (centres undefined)	NPY-Y2 PAM-ag 96, NPY-Y1 PAM-ag 65 (no result: NPY-Y2 antag)
CCNc1cc(N2CCOCC2)nc(SC)n1	none (no result: NPY-Y2 antag)
CCOC(=O)CSc1nc2c(sc(=S)n2Cc2ccco2)c(=O)n1-c1ccc(F)cc1	NPY-Y2 antag 19, NPY-Y1 antag 21
CCCCN(C)CCCNC(=O)c1cn(CC)c2ccc(S(=O)(=O)N3CCc4ccccc4C3)cc2c1=O	none (no result: NPY-Y2 antag)
O=C(c1ccc2c(c1)OCO2)N(Cc1ccco1)C1(C(=O)NC2CCCCC2)CCCCC1	NPY-Y2 antag 27.9, NPY-Y1 antag 51.4
O=C(CN1C2=NCCN2c2ccccc21)C12CC3CC(CC(C3)C1)C2	NPY-Y2 antag 48.8, NPY-Y1 antag 67.3
COC(=O)c1c(CSc2ccc(C)c(C)c2)noc1C(=O)NCc1ccc(OC)cc1	NPY-Y2 antag 21.6, NPY-Y1 antag 23.0
